From article PMC5292677 (Leukemia, 2016)
Where “and” joins values, the source holds several entries; their conditions need not be identical. Equal values may be shown once. Entries after “also recorded” stand apart in the source; their conditions may differ.

How the values were obtained:
JAK2^V617F allele burden = assay: PD: JAK2V617F allele burden; format: in vivo, human
How it was run: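 JAK2 allele burden was sampled on Day 1 of Cycles 1, 2 and 4, then every 3 cycles, during continuous 28-day oral dosing. On-treatment values were compared with the predose baseline. Analysis covered patients with ≥1 dose, a baseline value and ≥1 evaluable post-baseline assessment.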

cytokines = assay: PD: plasma biomarkers; format: in vivo, human
How it was run: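 Predose plasma was drawn on Day 1 of Cycles 1–4. Eighty-eight cytokines/proteins were quantified on a multiplexed HumanMAP v2.0 panel. Analysis covered patients with ≥1 dose, a baseline value and ≥1 evaluable post-baseline sample.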

[1] = test system: patients with myelofibrosis; assay: Bone marrow fibrosis grade; format: in vivo, human
How it was run: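 Adults with myelofibrosis took the oral test compound once or twice daily in continuous 28-day cycles. Bone marrow biopsies were taken at screening (within 28 days before first dose), on Day 1 of Cycle 4, then every 3 cycles, and read at each site. Fibrosis was graded 0–3 and categorized against baseline as improved ≥1 grade, stable, or worsened ≥1 grade.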

Plasma pharmacokinetics = format: in vivo, human
How it was run: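 Plasma was sampled on Days 1, 8 and 29: predose and ~0.5, 1, 2, 3, 4, 6 and 8 h after oral dosing, plus 24 h on Days 1 and 29. Test compound was measured by LC-MS/MS (LLOQ 1 ng/ml). For BID regimens, AUC0–24 was taken as twice AUC0–12. Analysis covered patients with ≥1 evaluable profile.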

[2] = test system: JAK2^V617F-driven mouse model; settings: cited from earlier work
[3] = test system: patients with myelofibrosis; assay: Splenic response by palpation; format: in vivo, human
How it was run: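 Spleen size was measured by palpation and response scored by IWG-MRT criteria. Assessments fell on Day 1 of Cycles 2, 3 and 4, then every 3 cycles, during daily oral dosing in continuous 28-day cycles. Analysis covered patients who completed ≥1 cycle and had baseline splenomegaly ≥5 cm.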

[4] = test system: patients with myelofibrosis; assay: Hemoglobin/platelet response and transfusion status; format: in vivo, human
How it was run: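 Oral test compound was given QD or BID in continuous 28-day cycles. Hematologic response was scored by IWG-MRT criteria on Day 1 of Cycles 2, 3 and 4, then every 3 cycles. Transfusion dependence was defined as ≥6 units packed red cells in any rolling 12-week interval. Patients without transfusion in the 12 weeks before entry were classed transfusion-free at baseline.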

JAK2 = settings: cited from earlier work
[5] = test system: patients with myelofibrosis; assay: MF-associated symptoms; format: in vivo, human
How it was run: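 Symptoms were self-rated on the Myelofibrosis Symptom Assessment Form at baseline, on Day 1 of Cycles 2 and 4, then every 3 cycles, during daily oral dosing in 28-day cycles. Evaluable patients had ≥1 cycle treated and a baseline symptom score >2. Each symptom was scored for ≥50% reduction, with a subgroup of patients pretreated with a JAK2 inhibitor.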

[6] = 21 patients, doses ⩾300 mg QD, following 4 cycles
[7] = 36 evaluable patients, all cohorts
[8] = individual patient with BMF improvement after 3 cycles, 125 mg QD
[9] = individual patients with BMF improvement after 3 cycles, 300 mg QD
[10] = patients without BMF improvement after 3 cycles (n=19)

Which “JAK2^V617F allele burden during treatment” value (JAK2^V617F allele burden; JAK2^V617F-positive patients) does the source give for `C[C@H](Nc1cc(-c2cnn(C)c2)cc(Nc2cnccn2)n1)c1ccc(F)cc1` [NS-018] here?
The value was “largely unchanged; also recorded: remained similar to the baseline value in almost all patients”.

And the “Patients with decrease in allele burden of ⩾25%” value (JAK2^V617F allele burden; at Cycle 7 in one and Cycle 16 in the other)?
The value was 2 patients.

And the “B2M, CRP, IL-18, myeloperoxidase and TNFR2 plasma levels” value (cytokines; [6])?
The value was “Dose-dependent downregulation”.

And the “Erythropoietin, leptin and eotaxin-1 plasma levels” value (cytokines; [6])?
The value was “dose-dependent upregulation”.

And the “Tumor necrosis factor-α and IL-6 levels” value (cytokines; after 4 weeks of treatment)?
Its value is “unchanged”.

What about the “Patients with improvement of ⩾1 BMF grade” value ([1]; after 3 cycles, 30 evaluable patients) of the same compound?
Its value is 37%.

What about the “Patients with unchanged BMF grade” value ([1]; after Cycle 3, 30 evaluable patients) of the same compound?
The value was 53%.

What about the “Patients with BMF worsening” value ([1]; at completion of Cycle 3, 30 evaluable patients) of the same compound?
Its value is 10%.

What about the “Duration of BMF grade change” value ([1]; individual patient, 75 mg QD) of the same compound?
Its value is 3 cycles.

And the “Duration of BMF grade change” value ([1]; individual patient, 125 mg QD)?
Its value is 12 cycles.

And the “Duration of BMF grade change” value ([1]; individual patient, 250 mg BID)?
The value was 2 cycles.

What about the “Duration of BMF grade change” value ([1]; individual patient, 400 mg QD) of the same compound?
Its value is 6 cycles.

And the “Duration of BMF grade change” value ([1]; individual patients, 300 mg BID)?
Its value is 2 cycles and 1 cycles.

And the “Duration of BMF grade change” value ([1]; individual patients, 300 mg QD)?
Its value is 3 cycles and 39 cycles and 9 cycles.

What about the “Duration of BMF grade change” value ([1]; individual patients, 400 mg BID) of the same compound?
The value was 1 cycles and 12 cycles.

What about the “Patients with BMF improvement maintained for >12 weeks” value ([1]; of the 11 improved after 3 cycles) of the same compound?
The value was 5 patients.

What about the “Patients achieving BMF improvement from baseline later in the study” value ([1]; of those with unchanged BMF grade after Cycle 3) of the same compound?
Its value is 6 patients.

What about the “Time to maximum plasma concentration (Cmax)” value (Plasma pharmacokinetics; Day 8, postdosing, all dose cohorts, oral) of the same compound?
Its value is 1 to 2 h.

And the “Dose proportionality of systemic exposure” value (Plasma pharmacokinetics; based on Cmax on Day 8)?
The value was “approximately dose proportional”.

What about the “Drug accumulation with multiple dosing” value (Plasma pharmacokinetics; exposure Days 8 vs 29) of the same compound?
The value was “did not accumulate; also recorded: no evidence of drug accumulation”.

What about the half-life (Plasma pharmacokinetics; human, plasma, po) of the same compound?
The half-life was 120 to 300 min.

And the Splenomegaly ([2]; JAK2^V617F-driven mouse model)?
Its Splenomegaly is “reduced splenomegaly”.

And the “Leukocytosis, BMF and survival” value ([2]; murine model)?
The value was “Improvements”.

And the “Peripheral blood erythrocyte or platelet counts” value ([2]; murine model)?
The value was “without reducing”.

What about the “Median (range) cycles to splenic reduction ⩾50%” value ([3]; 100 mg BID) of the same compound?
The value was 7.5 (3–12) cycles.

What about the “Median (range) cycles to splenic reduction ⩾50%” value ([3]; 200 mg BID) of the same compound?
The value was 1 cycles.

And the “Median (range) cycles to splenic reduction ⩾50%” value ([3]; 200 mg QD)?
The value was 3 cycles.

And the “Median (range) cycles to splenic reduction ⩾50%” value ([3]; 250 mg BID)?
Its value is 3 cycles.

What about the “Median (range) cycles to splenic reduction ⩾50%” value ([3]; 300 mg BID) of the same compound?
The value was 1 cycles.

And the “Median (range) cycles to splenic reduction ⩾50%” value ([3]; 300 mg QD)?
Its value is 2 (1–8) cycles.

And the “Median (range) cycles to splenic reduction ⩾50%” value ([3]; 400 mg BID)?
The value was 1.5 (1–2) cycles.

And the “Median (range) cycles to splenic reduction ⩾50%” value ([3]; 400 mg QD)?
Its value is 1 cycles.

What about the “Patients achieving ⩾50% reduction in palpable spleen size” value [3, 7] of the same compound?
Its value is 56%.

What about the “Patients with splenic reduction of 100%” value [3, 7] of the same compound?
Its value is 31%.

And the “Patients with 100% splenic reduction” value ([3]; JAK2^V617F-negative responders)?
The value was 3 patients.

What about the “Median duration of splenic response (range)” value ([3]; all cohorts) of the same compound?
Its value is 5.5 (1–24) cycles.

And the “Median (range) cycles to splenic reduction ⩾50%” value ([3]; all dose cohorts)?
Its value is 1 (1–12) cycles.

And the “Patients achieving ⩾50% reduction in spleen size” value ([3]; baseline spleen >10 cm)?
The value was 15 patients.

What about the “Patients attaining 100% reduction in spleen size” value ([3]; baseline spleen ⩽10 cm) of the same compound?
The value was 5 patients.

And the “Patients achieving ⩾50% reduction in palpable spleen size” value ([3]; evaluable patients with prior JAK2 inhibitor treatment)?
The value was 47%.

And the “Patients achieving ⩾50% reduction in palpable spleen size” value ([3]; evaluable patients with the JAK2^V617F mutation)?
The value was 50%.

And the “Median (range) cycles to splenic reduction ⩾50%” value ([3]; prior JAK2 inhibitor treatment)?
Its value is 2 (1–12) cycles.

What about the “Patients with 100% splenic reduction” value ([3]; responders with the JAK2^V617F mutation) of the same compound?
The value was 8 patients.

And the “Hemoglobin IWG-MRT clinical improvement” value ([4]; all cohorts)?
Its value is 4 patients.

And the “Hemoglobin improvement (⩾20 g/l increase)” value ([4]; all cohorts)?
Its value is 11 patients.

And the “Platelet IWG-MRT clinical improvement” value ([4]; all cohorts)?
Its value is 1 patients.

And the “Platelet improvement (100% increase)” value ([4]; all cohorts)?
Its value is 2 patients.

And the “Increase in Hb of ⩾20 g/l” value ([4]; individual patient with BMF improvement after 3 cycles, 75 mg QD)?
Its value is “✓ (not CI)”.

What about the “100% increase in Plt count” value [4, 8] of the same compound?
The value was “✓ (CI)”.

And the “Increase in Hb of ⩾20 g/l” value [4, 8]?
The value was “✓ (not CI)”.

And the “Increase in Hb of ⩾20 g/l” value ([4]; individual patients with BMF improvement after 3 cycles, 300 mg BID)?
The value was “✓ (CI)”.

And the “100% increase in Plt count” value [4, 9]?
Its value is “✓ (not CI)”.

And the “Increase in Hb of ⩾20 g/l” value [4, 9]?
Its value is “✓ (CI)”.

What about the “Increase in Hb of ⩾20 g/l” value ([4]; individual patients with BMF improvement after 3 cycles, 400 mg BID) of the same compound?
Its value is “✓ (not CI)”.

And the “Patients achieving transfusion independence” value ([4]; of the 10 patients transfusion dependent at baseline)?
Its value is 3 patients.

And the Hemoglobin responses [4, 10]?
The Hemoglobin responses was 2 responses.

And the Platelet responses [4, 10]?
The Platelet responses was “no platelet responses”.

What about the “Selectivity for JAK2 over JAK1” value (JAK2) of the same compound?
The value was “specificity of this agent for JAK2 over JAK1”.

And the Median inhibitory concentration (JAK2; in vitro kinase assay)?
Its Median inhibitory concentration is “subnanomolar range”.

What about the “Reductions in symptom scores achieved in at least some patients” value ([5]; all symptoms measured) of the same compound?
The value was “up to 100%”.

And the “Mean MF-SAF scores” value ([5]; by Week 4, all 8 assessed symptoms, total evaluable population)?
The value was “reductions in mean MF-SAF scores”.

And the “Mean MF-SAF symptom score” value ([5]; patients with previous JAK2 inhibitor treatment)?
The value was “reduction in mean score for all symptoms”.
